Assay results as given in ChEMBL document CHEMBL2401724, “Synthesis and structure--activity relationships of N²-alkylated quaternary β-carbolines as novel antitumor agents” (Eur J Med Chem, 2013).

Legend:
BGC-823 = experiment: Cytotoxicity against human BGC823 cells by MTT assay; assay type: functional, cell-based
Method in brief: (§1)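 Cell lines were cultured in 96-well microtitre plates at 37 °C in humidified 5% CO₂. Compounds were dissolved in DMSO, at ≤2% (v/v) final in the growth medium. Viability was read by MTT staining, expressed relative to untreated cells.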

SK-OV-3 = experiment: Cytotoxicity against human SKOV3 cells by MTT assay; assay type: functional, cell-based; method in brief: as §1
CWR22R = experiment: Cytotoxicity against human 22Rv1 cells by MTT assay; assay type: functional, cell-based; method in brief: as §1
[1] = Acute toxicity in ip dosed C57BL/6 mouse after 14 days; assay type: organism-based; settings: in vivo
Method in brief: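 C57BL/6 mice (9–12 weeks, 18–22 g), single i.p. dose; watched continuously for 2 h, intermittently over 24 h, then occasionally to day 14 for behaviour, deaths and delayed effects. Survivors killed at day 14; heart, liver, kidneys inspected macroscopically, early deaths also examined. LD50 derived graphically.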

[2] = Cytotoxicity against mouse LLC cells by MTT assay; assay type: functional, cell-based; settings: Lewis lung carcinoma; method in brief: as §1
HT-29 = experiment: Cytotoxicity against human HT-29 cells by MTT assay; assay type: functional, cell-based; method in brief: as §1
[3] = Cytotoxicity against human ECA109 cells by MTT assay; assay type: functional, cell-based; settings: ECa-109; method in brief: as §1
[4] = Antitumor activity against mouse Sarcoma 180 cells allografted in mouse assessed as tumor growth inhibition at 2.5 mg/kg, ip qd administered for 7 days measured after 21 days relative to control; assay type: functional; settings: Sarcoma-180, ip, route intraperitoneal, read-out: TGI
Method in brief: (§2)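 Tumour cells (S180 sarcoma or Lewis lung) were first grown in mice for 7 days, then harvested. Viable cells (2 × 10⁶/mouse) were injected s.c. into the armpit. Groups of 10 female mice received the compound i.p. once daily for 7 consecutive days, starting 24 h after inoculation. Cyclophosphamide 30 mg/kg served as positive control and vehicle as negative control. Body weights were taken every 3 days. Mice were killed on day 21 post-inoculation, and tumours were excised and weighed to calculate the inhibition rate versus control.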

HepG2 = experiment: Cytotoxicity against human HepG2 cells by MTT assay; assay type: functional, cell-based; method in brief: as §1
769-P = experiment: Cytotoxicity against human 769-P cells by MTT assay; assay type: functional, cell-based; method in brief: as §1
MCF7 = experiment: Cytotoxicity against human MCF7 cells by MTT assay; assay type: functional, cell-based; method in brief: as §1
A-375 = experiment: Cytotoxicity against human A375 cells by MTT assay; assay type: functional, cell-based; method in brief: as §1
[5] = Antitumor activity against mouse Sarcoma 180 cells allografted in mouse assessed as tumor growth inhibition at 4 mg/kg, ip qd administered for 7 days measured after 21 days relative to control; assay type: functional; settings: Sarcoma-180, ip, route intraperitoneal, read-out: TGI; method in brief: as §2
LoVo = experiment: Cytotoxicity against human LoVo cells; assay type: functional, cell-based
[6] = tested on: Lewis lung carcinoma cell line; experiment: Antitumor activity against mouse LLC cells allografted in mouse assessed as tumor growth inhibition at 4 mg/kg, ip qd administered for 7 days measured after 21 days relative to control; assay type: functional; settings: route intraperitoneal, read-out: TGI; method in brief: as §2
[7] = tested on: Lewis lung carcinoma cell line; experiment: Antitumor activity against mouse LLC cells allografted in mouse assessed as tumor growth inhibition at 1.75 mg/kg, ip qd administered for 7 days measured after 21 days relative to control; assay type: functional; settings: route intraperitoneal, read-out: TGI; method in brief: as §2
[8] = Antitumor activity against mouse Sarcoma 180 cells allografted in mouse assessed as tumor growth inhibition at 1.75 mg/kg, ip qd administered for 7 days measured after 21 days relative to control; assay type: functional; settings: Sarcoma-180, ip, route intraperitoneal, read-out: TGI; method in brief: as §2

Row | SMILES | IC50 (BGC-823) [µM] | IC50 (SK-OV-3) [µM] | IC50 (CWR22R) [µM] | LD50 at 336 h [1] [mg/kg] | IC50 [2] [µM] | IC50 (HT-29) [µM] | IC50 [3] [µM] | inhibition in vivo at 2.5 mg/kg [4] [%] | IC50 (HepG2) [µM] | IC50 (769-P) [µM] | IC50 (MCF7) [µM] | IC50 (A-375) [µM] | inhibition in vivo at 4 mg/kg [5] [%] | IC50 (LoVo) [µM] | inhibition in vivo at 4 mg/kg [6] [%] | inhibition in vivo at 1.75 mg/kg [7] [%] | inhibition in vivo at 1.75 mg/kg [8] [%]
1 | Fc1ccc(C[n+]2ccc3c4ccccc4n(CCCc4ccccc4)c3c2)cc1.[Cl-] | 8.1 | 12.2 | 4.3 | 12.5 | 8.1 | 9.1 | 5.3 | 51.5 | 10.4 | 14.3 | 9.7 | 10.4 |  |  |  |  | 
2 | c1ccc(Cn2c3ccccc3c3cc[n+](Cc4ccccc4)cc32)cc1 | 38.7 | 16.9 | 5.7 |  | < 2 | 42.5 | 32.7 |  | 34.6 | 8.7 | 18.7 | 7.8 | 45.9 | 20 | 48.5 |  | 
3 | [Br-].c1ccc(CCCn2c3ccccc3c3cc[n+](Cc4ccccc4)cc32)cc1 | 8.5 | 4.4 | 3.2 | 8.9 | 3.9 | 7.6 | 11.7 |  | 7.9 | 4.9 | 14.4 | 8.7 |  |  |  | 59.2 | 62.1
